Several values for one entry are separate records, joined by “and”; a condition that tells them apart may be missing. Equal values may be shown once.
System: HEK-293T
Assay: Multiplex assay against HEK293T
Assay type: toxicity, cell-based
Settings: human
Outline: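 Per cents of healthy-nucleus cells form the tubulin, mitochondrial-mass and membrane-permeability phenotype values. Live cells were stained at seeding with Hoechst33342, BioTracker Green Microtubule Cytoskeleton Dye, MitoTracker Red and Annexin V Alexa Fluor 680. After compound addition they were imaged on a CQ1 microscope at 37°C and 5% CO2, and CellPathfinder machine-learning gating split them into Hoechst high-intensity objects or normal cells, normal cells into healthy, pyknosed or fragmented nuclei, and pyknosed cells into mitotic or apoptotic.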

[1] = 12 h, 1 µM, compound concentration 1 uM
[2] = 12 h, 10 µM, compound concentration 10 uM
[3] = 24 h, 1 µM, compound concentration 1 uM
[4] = 24 h, 10 µM, compound concentration 10 uM
[5] = 48 h, 1 µM, compound concentration 1 uM
[6] = 48 h, 10 µM, compound concentration 10 uM

CC1(COc2ccc3c(c2)ncn3-c2ccc3cccc(N4CCC(N)CC4)c3n2)COC1 [CRENOLANIB]
Population Apoptotic (%) [1]: 58% and 34%
Population Fragmented Nuclei (%) [1]: 14% and 10%
Population Healthy Nuclei (%) [1]: 79% and 80%
Population Hoechst High Intensity Objects (%) [1]: 3% and 6%
Population Membrane Permeable-Phenotype (%) [1]: 2% and 1%
Population Mitochondria Different-Phenotype (%) [1]: 23% and 51%
Population Mitotic Cells (%) [1]: 41% and 65%
Population Normal (%) [1]: 96% and 93%
Population Pyknosed Nuclei (%) [1]: 6% and 8%
Population Tubulin-Different-Phenotype (%) [1]: 46% and 51%
Total Cell Count [1]: 412 and 332
Population Apoptotic (%) [2]: 69% and 55%
Population Fragmented Nuclei (%) [2]: 67% and 64%
Population Healthy Nuclei (%) [2]: 13% and 17%
Population Hoechst High Intensity Objects (%) [2]: 67% and 69%
Population Membrane Permeable-Phenotype (%) [2]: 0%
Population Mitochondria Different-Phenotype (%) [2]: 84% and 90%
Population Mitotic Cells (%) [2]: 30% and 45%
Population Normal (%) [2]: 32% and 30%
Population Pyknosed Nuclei (%) [2]: 18% and 17%
Population Tubulin-Different-Phenotype (%) [2]: 68% and 50%
Total Cell Count [2]: 423 and 376
Population Apoptotic (%) [3]: 29% and 45%
Population Fragmented Nuclei (%) [3]: 20% and 15%
Population Healthy Nuclei (%) [3]: 66% and 73%
Population Hoechst High Intensity Objects (%) [3]: 2% and 6%
Population Membrane Permeable-Phenotype (%) [3]: 2% and 1%
Population Mitochondria Different-Phenotype (%) [3]: 22% and 33%
Population Mitotic Cells (%) [3]: 70% and 54%
Population Normal (%) [3]: 97% and 93%
Population Pyknosed Nuclei (%) [3]: 12% and 11%
Population Tubulin-Different-Phenotype (%) [3]: 23% and 35%
Total Cell Count [3]: 547 and 415
Population Apoptotic (%) [4]: 72%
Population Fragmented Nuclei (%) [4]: 60% and 69%
Population Healthy Nuclei (%) [4]: 16% and 15%
Population Hoechst High Intensity Objects (%) [4]: 56% and 63%
Population Membrane Permeable-Phenotype (%) [4]: 0%
Population Mitochondria Different-Phenotype (%) [4]: 89% and 94%
Population Mitotic Cells (%) [4]: 27%
Population Normal (%) [4]: 43% and 36%
Population Pyknosed Nuclei (%) [4]: 23% and 14%
Population Tubulin-Different-Phenotype (%) [4]: 92% and 73%
Total Cell Count [4]: 394 and 334
Population Apoptotic (%) [5]: 29% and 47%
Population Fragmented Nuclei (%) [5]: 19% and 23%
Population Healthy Nuclei (%) [5]: 72% and 70%
Population Hoechst High Intensity Objects (%) [5]: 1%
Population Membrane Permeable-Phenotype (%) [5]: 1%
Population Mitochondria Different-Phenotype (%) [5]: 17% and 21%
Population Mitotic Cells (%) [5]: 70% and 52%
Population Normal (%) [5]: 98%
Population Pyknosed Nuclei (%) [5]: 7% and 6%
Population Tubulin-Different-Phenotype (%) [5]: 10% and 14%
Total Cell Count [5]: 844 and 639
Population Apoptotic (%) [6]: 86% and 84%
Population Fragmented Nuclei (%) [6]: 51% and 47%
Population Healthy Nuclei (%) [6]: 17% and 22%
Population Hoechst High Intensity Objects (%) [6]: 41% and 49%
Population Membrane Permeable-Phenotype (%) [6]: 0%
Population Mitochondria Different-Phenotype (%) [6]: 97% and 96%
Population Mitotic Cells (%) [6]: 13% and 15%
Population Normal (%) [6]: 59% and 50%
Population Pyknosed Nuclei (%) [6]: 30%
Population Tubulin-Different-Phenotype (%) [6]: 95% and 96%
Total Cell Count [6]: 400 and 298

CCn1c(-c2nonc2N)nc2c(C#CC(C)(C)O)ncc(OCC3CCCNC3)c21 (stereo not given)
Population Apoptotic (%) [1]: 10.29% and 11.11%
Population Fragmented Nuclei (%) [1]: 2.35% and 5.52%
Population Hoechst High Intensity Objects (%) [1]: 0.29% and 0%
Population Membrane Permeable-Phenotype (%) [1]: 0%
Population Mitochondria Different-Phenotype (%) [1]: 31.65% and 45.45%
Population Mitotic Cells (%) [1]: 89.71% and 88.89%
Population Normal (%) [1]: 99.71% and 100%
Population Pyknosed Nuclei (%) [1]: 51.32% and 86.9%
Total Cell Count [1]: 342 and 145
Population Apoptotic (%) [2]: 15.66% and 20.38%
Population Fragmented Nuclei (%) [2]: 0.98% and 2.91%
Population Hoechst High Intensity Objects (%) [2]: 1.92% and 0%
Population Membrane Permeable-Phenotype (%) [2]: 0%
Population Mitochondria Different-Phenotype (%) [2]: 33.96% and 20%
Population Mitotic Cells (%) [2]: 84.34% and 79.62%
Population Normal (%) [2]: 98.08% and 100%
Population Pyknosed Nuclei (%) [2]: 64.5% and 91.28%
Population Tubulin-Different-Phenotype (%) [2]: 48.11% and 40%
Total Cell Count [2]: 313 and 172
Population Apoptotic (%) [3]: 27.07% and 20.59%
Population Fragmented Nuclei (%) [3]: 1.2% and 4.2%
Population Healthy Nuclei (%) [3]: 58.73% and 24.48%
Population Hoechst High Intensity Objects (%) [3]: 0.3% and 0%
Population Membrane Permeable-Phenotype (%) [3]: 1.54% and 0%
Population Mitochondria Different-Phenotype (%) [3]: 34.87% and 20%
Population Mitotic Cells (%) [3]: 72.93% and 79.41%
Population Normal (%) [3]: 99.7% and 100%
Population Pyknosed Nuclei (%) [3]: 40.06% and 71.33%
Total Cell Count [3]: 333 and 143
Population Apoptotic (%) [4]: 43.87% and 34.93%
Population Fragmented Nuclei (%) [4]: 1.02% and 3.07%
Population Hoechst High Intensity Objects (%) [4]: 1.01% and 0%
Population Membrane Permeable-Phenotype (%) [4]: 0%
Population Mitochondria Different-Phenotype (%) [4]: 55.56% and 50%
Population Mitotic Cells (%) [4]: 56.13% and 65.07%
Population Normal (%) [4]: 98.99% and 100%
Population Pyknosed Nuclei (%) [4]: 52.9% and 89.57%
Population Tubulin-Different-Phenotype (%) [4]: 82.22% and 41.67%
Total Cell Count [4]: 296 and 163
Population Apoptotic (%) [5]: 16.67% and 24.05%
Population Fragmented Nuclei (%) [5]: 1.43% and 3.95%
Population Healthy Nuclei (%) [5]: 81.46% and 51.41%
Population Hoechst High Intensity Objects (%) [5]: 0.32% and 0.56%
Population Membrane Permeable-Phenotype (%) [5]: 3.89% and 2.2%
Population Mitochondria Different-Phenotype (%) [5]: 59.34% and 63.74%
Population Mitotic Cells (%) [5]: 83.33% and 75.95%
Population Normal (%) [5]: 99.68% and 99.44%
Population Pyknosed Nuclei (%) [5]: 17.12% and 44.63%
Population Apoptotic (%) [6]: 73.58% and 71.96%
Population Fragmented Nuclei (%) [6]: 1.19% and 2.01%
Population Healthy Nuclei (%) [6]: 56.75% and 26.17%
Population Hoechst High Intensity Objects (%) [6]: 1.18% and 0%
Population Membrane Permeable-Phenotype (%) [6]: 2.8% and 0%
Population Mitochondria Different-Phenotype (%) [6]: 97.2% and 92.31%
Population Mitotic Cells (%) [6]: 26.42% and 28.04%
Population Normal (%) [6]: 98.82% and 100%
Population Pyknosed Nuclei (%) [6]: 42.06% and 71.81%
Population Tubulin-Different-Phenotype (%) [6]: 70.63% and 92.31%
Total Cell Count [6]: 255 and 149
